Assay results from ChEMBL document CHEMBL3352550, “Discovery and optimization of 4,5-diarylisoxazoles as potent dual inhibitors of pyruvate dehydrogenase kinase and heat shock protein 90” (J Med Chem, 2014).
pIC50: −log10 of the molar value. The source made the active and inactive calls. The rule behind the calls is not given here.

Tests used:
[1] = biological target: T1, [Pyruvate dehydrogenase (acetyl-transferring)] kinase isozyme 1, mitochondrial (Homo sapiens, UniProt Q15118); test: Inhibition of recombinant PDHK1 (unknown origin) expressed in Escherichia coli at 10 uM incubated for 1 hr by ELISA
Procedure, shortened: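 Recombinant His6-SUMO-PDHK1 was expressed in E. coli and purified on nickel resin. It was used at 0.25 µg/well on immobilized PDHA1 substrate (0.5 µg/well) with 10 µM ATP in 50 mM HEPES, 10 mM MgCl2 and 1 mM EGTA. Compounds were screened at 10 µM and percent inhibition was recorded. Detection used anti-p-PDHA1(S293) for 1 h and HRP secondary antibody for 1 h, then o-phenylenediamine, read at OD490.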

[2] = biological target: T1, [Pyruvate dehydrogenase (acetyl-transferring)] kinase isozyme 1, mitochondrial; test: Inhibition of recombinant PDHK1 (unknown origin) expressed in Escherichia coli incubated for 1 hr by ELISA
Heat shock protein HSP90 [3] = biological target: T2, Heat shock protein HSP90 (Homo sapiens, UniProt P07900+P08238); test: Inhibition of geldanamycin-BODIPY binding to full-length HSP90 (unknown origin) by fluorescence polarization based competition assay; assay type: protein assay
Procedure, shortened: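 Fluorescence polarization competition using full-length HSP90 and geldanamycin-BODIPY as probe.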

[4] = biological target: [Pyruvate dehydrogenase (acetyl-transferring)] kinase isozyme 3, mitochondrial (Homo sapiens, UniProt Q15120); test: Inhibition of PDHK3 (unknown origin)
Procedure, shortened: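 PDHK3 was expressed in E. coli as a His6-SUMO fusion and purified on nickel resin. The substrate was His6-SUMO-PDHA1, immobilized at 0.5 µg/well, with enzyme at 0.25 µg/well and 10 µM ATP in 50 mM HEPES, 10 mM MgCl2 and 1 mM EGTA. Phosphorylation was detected with anti-p-PDHA1(S293) for 1 h, then HRP secondary antibody for 1 h. Colour was developed with o-phenylenediamine and read at OD490. IC50 came from a four-parameter fit.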

[5] = biological target: T1, [Pyruvate dehydrogenase (acetyl-transferring)] kinase isozyme 1, mitochondrial; test: Inhibition of PDHK1 (unknown origin)
Heat shock protein HSP90 [6] = biological target: T2, Heat shock protein HSP90; test: Inhibition of HSP90 in human NCI-H1299 cells assessed as reduction in HER2 protein levels at 10 uM incubated for 12 hrs by immunoblotting method; assay type: cell-based
Procedure, shortened: (§1)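 NCI-H1299 cells were treated for 12 h and lysed in RIPA buffer with protease inhibitors. Equal protein was loaded per lane, run on a gel and transferred to nitrocellulose. Membranes were blocked in TBST with 3% BSA for 1 h at room temperature, then probed with primary antibody for 2 h and secondary antibody for 1 h, both at room temperature. Bands were detected by ECL.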

Heat shock protein HSP90 [7] = biological target: T2, Heat shock protein HSP90; test: Inhibition of HSP90 in human NCI-H1299 cells assessed as reduction in c-MET protein levels at 10 uM incubated for 12 hrs by immunoblotting method; assay type: cell-based; procedure, shortened: as §1
Heat shock protein HSP90 [8] = biological target: T2, Heat shock protein HSP90; test: Inhibition of HSP90 in human NCI-H1299 cells assessed as increase in HSP70 protein levels at 10 uM incubated for 12 hrs by immunoblotting method; assay type: cell-based; procedure, shortened: as §1
Heat shock protein HSP90 [9] = biological target: T2, Heat shock protein HSP90; test: Inhibition of HSP90 in human NCI-H1299 cells assessed as reduction in AKT protein levels at 10 uM incubated for 12 hrs by immunoblotting method; assay type: cell-based; procedure, shortened: as §1
NCI-H1299 [10] = test: Increase in oxygen consumption rate/extracellular acidification rate ratio in human NCI-H1299 cells at incubated for 12 hrs; assay type: functional, cell-based
[11] = Apparent permeability from basolateral to apical side in human Caco2 cells; details: Caco-2
[12] = Apparent permeability from apical to basolateral side in human Caco2 cells; details: Caco-2
[13] = Efflux ratio in human Caco2 cells; details: Caco-2
NCI-H1299 [14] = test: Reduction in oxygen consumption rate in human NCI-H1299 cells incubated for 12 hrs; assay type: functional, cell-based
Procedure, shortened: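 Cells pre-treated with varying concentrations of compound for 12 h, then oxygen consumption rate and extracellular acidification rate measured on an XF96 extracellular flux analyzer; ECAR/OCR ratio calculated from these readings.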

NCI-H1299 [15] = test: Increase in oxygen consumption rate in human NCI-H1299 cells at 10 mM incubated for 12 hrs; assay type: functional, cell-based
Procedure, shortened: (§2)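 NCI-H1299 cells were pre-treated with compound for 12 h, then oxygen consumption rate and extracellular acidification rate were read on an XF96 extracellular flux analyzer.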

[16] = biological target: T1, [Pyruvate dehydrogenase (acetyl-transferring)] kinase isozyme 1, mitochondrial; details: NCI-H1299, 10 mM
NCI-H1299 [17] = test: Reduction in extracellular acidification rate in human NCI-H1299 cells at 10 mM incubated for 12 hrs; assay type: functional, cell-based; procedure, shortened: as §2

T1 sequence (Q15118 whole entry): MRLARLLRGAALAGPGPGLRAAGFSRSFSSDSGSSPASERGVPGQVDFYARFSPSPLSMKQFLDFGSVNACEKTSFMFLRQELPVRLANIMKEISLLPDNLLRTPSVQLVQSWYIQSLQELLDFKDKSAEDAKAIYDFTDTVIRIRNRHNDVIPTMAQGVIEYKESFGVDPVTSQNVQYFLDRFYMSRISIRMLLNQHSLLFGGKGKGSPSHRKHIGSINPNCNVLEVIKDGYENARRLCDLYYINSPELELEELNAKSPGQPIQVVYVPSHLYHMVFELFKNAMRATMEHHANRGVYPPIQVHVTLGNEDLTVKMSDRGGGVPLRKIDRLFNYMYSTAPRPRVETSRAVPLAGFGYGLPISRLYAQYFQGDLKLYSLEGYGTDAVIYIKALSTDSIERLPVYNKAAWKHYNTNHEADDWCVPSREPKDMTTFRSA
Chain of [Pyruvate dehydrogenase (acetyl-transferring)] kinase isozyme 3, mitochondrial (Q15120 whole entry, the tested form may be a part): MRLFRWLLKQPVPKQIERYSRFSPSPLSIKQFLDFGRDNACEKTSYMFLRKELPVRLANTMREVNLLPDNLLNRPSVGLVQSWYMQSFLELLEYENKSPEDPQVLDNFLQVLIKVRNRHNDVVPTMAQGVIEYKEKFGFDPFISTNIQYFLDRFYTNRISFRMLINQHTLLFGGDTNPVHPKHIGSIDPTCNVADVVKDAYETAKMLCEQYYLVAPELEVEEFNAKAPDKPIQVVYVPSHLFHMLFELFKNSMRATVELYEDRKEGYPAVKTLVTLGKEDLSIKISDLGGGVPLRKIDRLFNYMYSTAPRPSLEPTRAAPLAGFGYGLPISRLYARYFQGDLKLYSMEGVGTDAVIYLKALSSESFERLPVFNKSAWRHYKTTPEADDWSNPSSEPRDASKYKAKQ

Compound	inhibition [1] [%]	pIC50 [2]	IC50 (Heat shock protein HSP90 [3]) [nM]	further results
O=C(/C=C/c1noc(-c2cc(Cl)c(O)cc2O)c1-c1ccc(O)cc1)N1CCN(c2cccc(C(F)(F)F)c2)CC1	> 50	5.53	1859	–
C[C@@H]1C[C@H]2O[C@@H]2/C=C\C=C\C(=O)Cc2c(Cl)c(O)cc(O)c2C(=O)O1 [RADICICOL]	–	–	–	pIC50 [4]: 3.64; pIC50 [5]: 3.40
COc1ccc(-c2c(C(=O)NC3CCN(Cc4ccncc4)CC3)noc2-c2cc(Cl)c(O)cc2O)cc1	> 50	7.23	15	–
COc1ccc(-c2c(C(=O)NC3CCN(CC4CC4)CC3)noc2-c2cc(Cl)c(O)cc2O)cc1	> 50	7.55	39	inhibition (Heat shock protein HSP90 [6]): Active; inhibition (Heat shock protein HSP90 [7]): Active; inhibition (Heat shock protein HSP90 [8]): Active; inhibition (Heat shock protein HSP90 [9]): Active
COc1ccc(-c2c(/C=C/C(=O)N3CCN(c4ccccc4OC)CC3)noc2-c2cc(Cl)c(O)cc2O)cc1	> 50	6.07	596	–
COc1ccc(-c2c(C(=O)Nc3ccncc3)noc2-c2cc(Cl)c(O)cc2O)cc1	> 50	6.24	154	–
COc1ccc(-c2c(/C=C/C(=O)N3CCN(c4cccc(OC)c4)CC3)noc2-c2cc(Cl)c(O)cc2O)cc1	> 50	6.31	718	–
COc1ccc(-c2c(C(=O)N3CCC(Cc4ccccc4)CC3)noc2-c2cc(Cl)c(O)cc2O)cc1	< 50	< 5.00	> 10000	–
O=C(/C=C/c1noc(-c2cc(Cl)c(O)cc2O)c1-c1ccc(O)cc1)N1CCN(c2ccc(Cl)c(Cl)c2)CC1	> 50	5.85	3939	–
O=C(/C=C/c1noc(-c2cc(Cl)c(O)cc2O)c1-c1ccc(O)cc1)N1CCN(c2ncccn2)CC1	> 50	6.28	338	–
COc1ccc(-c2c(/C=C/C(=O)N3CCN(c4cccc(C(F)(F)F)c4)CC3)noc2-c2cc(Cl)c(O)cc2O)cc1	> 50	5.63	2255	–
COc1ccc(-c2c(C(=O)NC3CCN(CC(C)C)CC3)noc2-c2cc(Cl)c(O)cc2O)cc1	> 50	7.17	23	–
COc1ccc(-c2c(C(=O)NC3CCN(Cc4ccccc4)CC3)noc2-c2cc(Cl)c(O)cc2O)cc1	> 50	7.60	36	inhibition (Heat shock protein HSP90 [6]): Active; inhibition (Heat shock protein HSP90 [7]): Active; inhibition (Heat shock protein HSP90 [8]): Active; inhibition (Heat shock protein HSP90 [9]): Active
CC(C)c1cc(-c2n[nH]c(=O)n2-c2ccc3c(ccn3C)c2)c(O)cc1O	–	–	–	Activity (NCI-H1299 [10]): inactive
COc1ccc(-c2c(/C=C/C(=O)N3CCN(c4ccccc4)CC3)noc2-c2cc(Cl)c(O)cc2O)cc1	> 50	5.72	677	–
COc1ccc(N2CCN(C(=O)/C=C/c3noc(-c4cc(Cl)c(O)cc4O)c3-c3ccc(O)cc3)CC2)cc1	> 50	6.02	576	–
CCNC(=O)N1CCC(NC(=O)c2noc(-c3cc(Cl)c(O)cc3O)c2-c2ccc(OC)cc2)CC1	> 50	6.82	20	–

Compound	inhibition [1] [%]	pIC50 [2]	IC50 (Heat shock protein HSP90 [3]) [nM]	further results
COc1ccc(-c2c(C(=O)Nc3ccc(N(C)C)cc3)noc2-c2cc(Cl)c(O)cc2O)cc1	> 50	6.42	91	–
COc1ccc(-c2c(C(=O)NC3CCN(C(C)=O)CC3)noc2-c2cc(Cl)c(O)cc2O)cc1	> 50	6.68	25	–
COc1ccc(-c2c(/C=C/C(=O)N3CCN(c4ccc(Cl)c(Cl)c4)CC3)noc2-c2cc(Cl)c(O)cc2O)cc1	> 50	5.37	4232	–
COc1ccc(-c2c(C(=O)NC3CCN(Cc4ccc(Cl)cc4Cl)CC3)noc2-c2cc(Cl)c(O)cc2O)cc1	> 50	6.80	127	–
O=C(/C=C/c1noc(-c2cc(Cl)c(O)cc2O)c1-c1ccc(O)cc1)N1CCN(c2ccccn2)CC1	> 50	6.06	357	–
COc1cccc(N2CCN(C(=O)/C=C/c3noc(-c4cc(Cl)c(O)cc4O)c3-c3ccc(O)cc3)CC2)c1	> 50	6.11	666	Papp B→A [11]: 15 ×10⁻⁶ cm/s; inhibition (Heat shock protein HSP90 [6]): Active; inhibition (Heat shock protein HSP90 [7]): Active; inhibition (Heat shock protein HSP90 [8]): Active; Papp A→B [12]: 6.54 ×10⁻⁶ cm/s; inhibition (Heat shock protein HSP90 [9]): Active; efflux ratio [13]: 2.29
COc1c(C)cnc(Cn2cnc3c(Cl)nc(N)nc32)c1C	–	–	–	inhibition (NCI-H1299 [14]): Active
COc1ccc(-c2c(C(=O)NCc3ccc(Cl)cc3Cl)noc2-c2cc(Cl)c(O)cc2O)cc1	> 50	6.21	1600	–
COc1ccc(-c2c(/C=C/C(=O)N3CCN(c4ccc(OC)cc4)CC3)noc2-c2cc(Cl)c(O)cc2O)cc1	> 50	6.25	700	–
O=C(O)C(Cl)Cl	–	–	–	inhibition (NCI-H1299 [15]): Active; inhibition [16]: Active; inhibition (NCI-H1299 [17]): Active
COc1ccc(-c2c(/C=C/C(=O)N3CCN(c4ccccn4)CC3)noc2-c2cc(Cl)c(O)cc2O)cc1	> 50	5.98	215	–
COc1ccc(-c2c(/C=C/C(=O)N3CCN(c4ncccn4)CC3)noc2-c2cc(Cl)c(O)cc2O)cc1	> 50	5.97	208	Papp B→A [11]: 5.09 ×10⁻⁶ cm/s; inhibition (Heat shock protein HSP90 [6]): Active; inhibition (Heat shock protein HSP90 [7]): Active; inhibition (Heat shock protein HSP90 [8]): Active; Papp A→B [12]: 6.9 ×10⁻⁶ cm/s; inhibition (Heat shock protein HSP90 [9]): Active; efflux ratio [13]: 0.74
COc1ccc(-c2c(C(=O)NC3CCN(S(C)(=O)=O)CC3)noc2-c2cc(Cl)c(O)cc2O)cc1	> 50	6.89	45	–
CC(C)NCCCn1c(Sc2cc3c(cc2I)OCO3)nc2c(N)ncnc21	–	–	–	inhibition (NCI-H1299 [14]): Active
CO[C@H]1/C=C\C=C(/C)C(=O)NC2=CC(=O)C(NCCN(C)C)=C(C[C@@H](C)C[C@H](OC)[C@H](O)[C@@H](C)/C=C(\C)[C@@H]1OC(N)=O)C2=O	–	–	–	inhibition (NCI-H1299 [14]): Active
CC1(C)CC(=O)c2c(C(F)(F)F)nn(-c3ccc(C(N)=O)c(N[C@H]4CC[C@H](O)CC4)c3)c2C1	–	–	–	Activity (NCI-H1299 [10]): inactive
COc1ccc(CN2CCC(NC(=O)c3noc(-c4cc(Cl)c(O)cc4O)c3-c3ccc(OC)cc3)CC2)cc1	> 50	7.77	16	Papp B→A [11]: 8.7 ×10⁻⁶ cm/s; inhibition (Heat shock protein HSP90 [6]): Active; inhibition (Heat shock protein HSP90 [7]): Active; inhibition (Heat shock protein HSP90 [8]): Active; Papp A→B [12]: 0.962 ×10⁻⁶ cm/s; inhibition (Heat shock protein HSP90 [9]): Active; efflux ratio [13]: 9.04
